Measurements from publication PMC3839535 (Nature chemical biology, 2013).
Entries after “also recorded” stand apart in the source; their conditions may differ.

Legend:
human melanopsin [1] = target: T1, human melanopsin (Homo sapiens, UniProt Q9UHM6); assay: Radioligand binding with [^3H]2-AA41612 to CHO^Opn4 cell membranes; conditions: competition binding
T1 sequence (Q9UHM6 1-478): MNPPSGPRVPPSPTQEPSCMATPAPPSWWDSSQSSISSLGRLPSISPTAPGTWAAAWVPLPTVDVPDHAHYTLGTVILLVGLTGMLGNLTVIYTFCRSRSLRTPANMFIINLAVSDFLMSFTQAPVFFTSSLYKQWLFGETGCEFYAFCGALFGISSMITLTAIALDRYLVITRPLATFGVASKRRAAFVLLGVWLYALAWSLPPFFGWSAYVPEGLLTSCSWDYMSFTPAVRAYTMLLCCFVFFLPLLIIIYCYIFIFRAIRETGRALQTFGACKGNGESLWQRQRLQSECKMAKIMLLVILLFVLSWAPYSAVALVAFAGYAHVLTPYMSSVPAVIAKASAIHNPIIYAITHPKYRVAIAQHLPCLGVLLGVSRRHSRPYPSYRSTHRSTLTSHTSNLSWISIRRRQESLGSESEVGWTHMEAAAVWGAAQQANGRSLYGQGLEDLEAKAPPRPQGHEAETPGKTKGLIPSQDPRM
Outline: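 Membranes came from light-exposed CHO cells stably expressing human melanopsin. Cells were sonicated in ice-cold 20 mM Tris-HCl, 10 mM EDTA, pH 7.4, then spun at 200g for 5 min and 40,000g for 20 min at 4 °C, and washed. Assay buffer was 50 mM Tris-HCl, 1 mM EDTA, 5 mM MgSO4, pH 7.4. Saturation binding used increasing concentrations of [3H] radioligand. Competition binding used 300 pM radioligand against increasing competitor for 2 h in the dark at 25 °C. Reactions were filtered through PEI-treated glass fibre filters and counted by scintillation. Nonspecific binding was defined with 10 µM 9-cis retinal, and specific binding was taken as total minus nonspecific.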

mouse melanopsin = target: T2, mouse melanopsin (Mus musculus, UniProt Q9QXZ9); assay: Melanopsin photocurrent in Xenopus oocytes; assay type: cell-based
T2 sequence (Q9QXZ9 1-521): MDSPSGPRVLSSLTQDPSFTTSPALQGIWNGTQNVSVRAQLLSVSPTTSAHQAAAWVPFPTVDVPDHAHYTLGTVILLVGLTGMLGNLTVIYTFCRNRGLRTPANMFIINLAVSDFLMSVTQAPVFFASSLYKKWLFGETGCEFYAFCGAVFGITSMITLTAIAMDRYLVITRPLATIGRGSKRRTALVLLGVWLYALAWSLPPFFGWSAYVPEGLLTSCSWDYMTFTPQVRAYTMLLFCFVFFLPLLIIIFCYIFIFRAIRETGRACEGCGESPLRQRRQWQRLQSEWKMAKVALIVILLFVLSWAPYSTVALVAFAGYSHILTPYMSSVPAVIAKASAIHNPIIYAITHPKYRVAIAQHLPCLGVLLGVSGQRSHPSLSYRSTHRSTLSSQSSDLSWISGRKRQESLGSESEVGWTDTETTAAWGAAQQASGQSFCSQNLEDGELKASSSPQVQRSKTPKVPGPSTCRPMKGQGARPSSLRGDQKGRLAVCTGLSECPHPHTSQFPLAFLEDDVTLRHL
Outline: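 Stage IV Xenopus oocytes injected with in vitro transcribed, polyadenylated mRNAs for mouse melanopsin, TrpC3, Gαq and Arrb1. Test compound was perfused for 3 min at increasing concentrations before 50 µM 11-cis retinal was added. Melanopsin photocurrent was recorded intracellularly in response to 60 s white light, averaged over n = 5 oocytes.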

human melanopsin [2] = target: T1, human melanopsin; assay: Ca^2+ release assay in CHO^Opn4 cells; assay type: cell-based
[3] = system: 74 biological targets including GPCRs and ion channels; assay: Radioligand binding panel of 74 biological targets; conditions: 10 µM
neonatal mice = assay: Negative phototaxis assay; assay type: in vivo; conditions: WT neonatal pups (P7-P9), 30 mg kg^−1 sub-cutaneous, 480 nm light
Outline: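 WT and Opn4−/− pups aged P7–P9 were tested once daily. Pups were dark-adapted for 1 h, then given vehicle or compound at 30 mg kg−1 s.c. Each pup wore a head reflective sticker and sat in a transparent tube for 10 min. After 5 min of darkness, the head end was lit with 480 nm light at 9.5 × 10^15 ph/cm2/s. IR video covered 2 min before and 5 min after light onset. Head distance was scored in 1 s bins, and mean activity was compared before and after light. Pups without any bin above 1.3 mm/bin before light were excluded.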

mice = assay: Pupillary light reflex; assay type: in vivo; conditions: 10^13 ph.cm^−2.s^−1
Outline: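 rd, WT and Opn4−/− mice carried an acrylic headpost and had at least 1 wk of recovery. Dark-adapted mice received vehicle or compound at 30 mg kg−1 IP 20 min before the first light, plus tropicamide in the left eye. The right eye was filmed under IR at 30 Hz. Each 5 min sequence was 1 min dark, 1 min 480 nm light (1 × 10^13 or 1 × 10^10 ph.cm−2.s−1), then 3 min dark. Sequences were repeated 19, 29 and 39 min post-injection. Pupil diameter was normalised to the mean of the first 20 s of darkness; n = 6–7.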

[4] = Pharmacokinetics: retina and brain levels after IP dosing; assay type: in vivo; conditions: mice, 30 mg kg^−1 IP, within 2 h
Outline: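 Mice were dosed at 30 mg kg−1 IP, and retina and brain were sampled at several times afterwards. Frozen brains were homogenised in four volumes of 50% water/30% 2-propanol/20% DMSO and spiked with internal standard. Samples were centrifuged and the supernatant analysed by LC/MS/MS. Quantitation used a standard curve (0–5,000 ng/ml) prepared in homogenate.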

rod/cone photoreceptors = assay: Electroretinogram; assay type: in vivo; conditions: WT C57BL/6J and Opn4^−/− mice, 30 mg kg^-1, recorded within 30 min of administration, versus vehicle

Hill slope, displacement of [^3H]2-AA41612 (human melanopsin [1])	IC50 (human melanopsin [2]) [nM]	Compound	IC50 (mouse melanopsin) [nM]	inhibition of radioligand binding to a panel of 74 biological targets [3]	effect on light aversion (negative phototaxis) behavior (neonatal mice)	effect on PLR under high light intensity (mice; Wild type (WT) mice)	attenuation of pupil constriction in response to light (mice; adult rd mice, 30 mg kg^−1 i.p. 20 min prior)	fraction cleared from the retina [4] [%]	slope of Schild regression (dose ratio) plot (human melanopsin [2]; versus 9-cis retinal, light-exposed CHO^Opn4 cells)	effect on rod and rod/cone electroretinogram (rod/cone photoreceptors)
~1.0		CC1=C(/C=C/C(C)=C\C=C\C(C)=C\C=O)C(C)(C)CCC1 [9-cis retinal, reference compound]								
~1.0	15.8 ± 1.8	COc1cc(Cl)c(S(=O)(=O)N2CCCCC2)cc1Cl [AA41612, 1-(2,5-Dichloro-4-methoxy-benzenesulfonyl)-piperidine]	20							

Compound	Hill slope, displacement of [^3H]2-AA41612 (human melanopsin [1])	IC50 (human melanopsin [2]) [nM]	IC50 (mouse melanopsin) [nM]	inhibition of radioligand binding to a panel of 74 biological targets [3]	effect on light aversion (negative phototaxis) behavior (neonatal mice)	effect on PLR under high light intensity (mice; Wild type (WT) mice)	attenuation of pupil constriction in response to light (mice; adult rd mice, 30 mg kg^−1 i.p. 20 min prior)	fraction cleared from the retina [4] [%]	slope of Schild regression (dose ratio) plot (human melanopsin [2]; versus 9-cis retinal, light-exposed CHO^Opn4 cells)	effect on rod and rod/cone electroretinogram (rod/cone photoreceptors)
COc1ccc(S(=O)(=O)N2CCCCC2)cc1C [AA92593, 1-((4-methoxy-3-methylphenyl)sulfonyl)piperidine]	~1.0		190	failed to inhibit radioligand binding	significantly reduced; also recorded: remarkably reduced light aversion behavior	attenuated PLR	~ 50%	> 95	0.9	no noticeable inhibition of rod/cone photoreceptors
